# Assay results published in ChEMBL document CHEMBL4316650, “Leucinostatin Y: A Peptaibiotic Produced by the Entomoparasitic Fungus Purpureocillium lilacinum 40-H-28” (J Nat Prod, 2019).
# The source made the active and inactive calls. The calls are words filed in the database; no cut-off is given here. *1 amine or outer side, *2 acyl side, *3 side chain or, on linkers, in order; H or OH if unused. Where a SMILES comes first, the peptide text is derived from it. [ ]: non-standard residue; d: D form. The star is where a group is joined. ξ: configuration not given here. X1 = CCC(=O)C[C@H](O)C[C@@H](C)C[C@H](N[*:1])C(=O)[*:2]; X3 = CCC(=O)CC(O)CC(C)C[C@H](N[*:1])C(=O)[*:2]; Hexenoyl(2E,4S-Me) = CC[C@H](C)/C=C/C(=O)*; Leu(3R-OH) = CC(C)[C@@H](O)[C@H](N)C(=O)O; NH((S)CH(Me)CH2NMe2) = C[C@@H](CN(C)C)N*; Pro(4S-Me) = C[C@@H]1CN[C@H](C(=O)O)C1; X2 = CCC(C)/C=C/C(=O)*; Aib = CC(C)(N)C(=O)O; βAla = NCCC(=O)O; ξA = CC(N)C(=O)O
# How the values were obtained:
# Homo sapiens [1] = species on record: Homo sapiens; experiment: Inhibition of mitochondrial ATPase in human PANC1 cells assessed as increase in extracellular acidification rate in presence of glucose by seahorse XFe96 analyser based assay; assay type: cell-based
# Summary of the method: (§1)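 Mito stress test on PANC-1 cells: 2 × 10⁴ cells were plated in DMEM overnight. Cells were moved to XF base medium with 1 mM pyruvate and 2 mM GlutaMax, containing 1 g/L glucose (or lacking it for glucose-free runs), then held 30 min at 37 °C without CO2. Injections in order: compound, 1 μM oligomycin, 1 μM FCCP, 0.5 μM rotenone plus 0.5 μM antimycin. OCR and ECAR were taken as mean rates per cycle of 2 min mixing and 3 min acquisition, over 20 or 21 cycles.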
# BXPC-3 [2] = experiment: Cytotoxicity against human BxPC3 cells assessed as reduction in cell viability measured after 24 hrs under glucose-deprived condition by MTT assay; assay type: functional, cell-based
# Summary of the method: (§2)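 Cells grown at 37 °C, 5% CO2 in DMEM with 10% FBS. 2.5 × 10⁴ cells/well were seeded in DMEM for 24 h, then PBS-washed and switched to fresh DMEM (+glucose) or glucose-deprived medium. Compound exposure was 24 h. MTT at 0.5 mg/mL was added for 4 h at 37 °C, then 20% SDS for 12 h at 37 °C. Absorbance read at 570 nm.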
# Homo sapiens [3] = species on record: Homo sapiens; experiment: Inhibition of mitochondrial ATPase in human PANC1 cells assessed as decrease in oxygen consumption rate at 0.6 ug/ml in absence of glucose by seahorse XFe96 analyser based assay; assay type: cell-based; summary of the method: as §1
# PSN1 [4] = experiment: Cytotoxicity against human PSN1 cells assessed as reduction in cell viability measured after 24 hrs in presence of glucose by MTT assay; assay type: cell-based; settings: psn1, 24 h; summary of the method: as §2
# BXPC-3 [5] = experiment: Cytotoxicity against human BxPC3 cells assessed as reduction in cell viability measured after 24 hrs in presence of glucose by MTT assay; assay type: cell-based; settings: bxpc-3, 24 h; summary of the method: as §2
# PSN1 [6] = experiment: Cytotoxicity against human PSN1 cells assessed as reduction in cell viability measured after 24 hrs under glucose-deprived condition by MTT assay; assay type: functional, cell-based; summary of the method: as §2
# [7] = Cytotoxicity against human PK8 cells assessed as reduction in cell viability measured after 24 hrs in presence of glucose by MTT assay; assay type: cell-based; summary of the method: as §2
# Homo sapiens [8] = species on record: Homo sapiens; experiment: Cytotoxicity against human PK8 cells assessed as reduction in cell viability measured after 24 hrs under glucose-deprived condition by MTT assay; assay type: functional, cell-based; summary of the method: as §2
# Homo sapiens [9] = species on record: Homo sapiens; experiment: Inhibition of mitochondrial ATPase in human PANC1 cells assessed as decrease in oxygen consumption rate at 0.6 ug/ml in presence of glucose by seahorse XFe96 analyser based assay; assay type: cell-based; summary of the method: as §1
# Homo sapiens [10] = species on record: Homo sapiens; experiment: Inhibition of mitochondrial ATPase in human PANC1 cells assessed as decrease in oxygen consumption rate in presence of glucose by seahorse XFe96 analyser based assay; assay type: cell-based; summary of the method: as §1
# PANC-1 [11] = experiment: Cytotoxicity against human PANC1 cells assessed as reduction in cell viability measured after 24 hrs under glucose-deprived condition by MTT assay; assay type: functional, cell-based; summary of the method: as §2
# Homo sapiens [12] = species on record: Homo sapiens; experiment: Inhibition of mitochondrial ATPase in human PANC1 cells assessed as increase in extracellular acidification rate at 0.6 ug/ml in absence of glucose by seahorse XFe96 analyser based assay; assay type: cell-based; summary of the method: as §1
# Homo sapiens [13] = species on record: Homo sapiens; experiment: Inhibition of mitochondrial ATPase in human PANC1 cells assessed as increase in extracellular acidification rate at 0.6 ug/ml in presence of glucose by seahorse XFe96 analyser based assay; assay type: cell-based; summary of the method: as §1
# PANC-1 [14] = experiment: Cytotoxicity against human PANC1 cells assessed as reduction in cell viability measured after 24 hrs in presence of glucose by MTT assay; assay type: cell-based; settings: panc-1, 24 h; summary of the method: as §2
Structure (SMILES),inhibition (Homo sapiens [1]),Activity (BXPC-3 [2]),inhibition (Homo sapiens [3]),Activity (PSN1 [4]),Activity (BXPC-3 [5]),Activity (PSN1 [6]),Activity [7],Activity (Homo sapiens [8]),inhibition (Homo sapiens [9]),inhibition (Homo sapiens [10]),Activity (PANC-1 [11]),inhibition (Homo sapiens [12]),inhibition (Homo sapiens [13]),Activity (PANC-1 [14])
"CCC(=O)C[C@H](O)C[C@@H](C)C[C@H](NC(=O)[C@@H]1C[C@H](C)CN1C(=O)/C=C/[C@@H](C)CC)C(=O)N[C@H](C(=O)NC(C)(C)C(=O)N[C@@H](CC(C)C)C(=O)N[C@@H](CC(C)C)C(=O)NC(C)(C)C(=O)NC(C)(C)C(=O)NCCC(=O)N[C@@H](C)CN(C)C)[C@H](O)C(C)C ({Hexenoyl(2E,4S-Me)}-[Pro(4S-Me)][X1][Leu(3R-OH)][Aib]LL[Aib][Aib][βAla]-{NH((S)CH(Me)CH2NMe2)})",Active,Active,Active,Non-Toxic,Non-Toxic,Active,Non-Toxic,Active,Active,Active,Active,inactive,Active,
CCC(=O)CC(O)CC(C)C[C@H](NC(=O)[C@@H]1C[C@H](C)CN1C(=O)/C=C/C(C)CC)C(=O)N[C@H](C(=O)NC(C)(C)C(=O)N[C@@H](CC(C)C)C(=O)N[C@@H](CC(C)C)C(=O)NC(C)(C)C(=O)NC(C)(C)C(=O)NCCC(=O)NC(C)C(=O)O)[C@H](O)C(C)C (stereo partly drawn) (X2-[Pro(4S-Me)][X3][Leu(3R-OH)][Aib]LL[Aib][Aib][βAla][ξA]-OH),inactive,inactive,,Non-Toxic,Non-Toxic,inactive,Non-Toxic,inactive,,inactive,inactive,,,Non-Toxic
